Active and inactive are the calls of the source. No cut-off for these calls is given here.
What was measured:
Thymidylate kinase [1] = biological target: T1, Thymidylate kinase (Mycobacterium tuberculosis, UniProt P9WKE1); assay: Inhibition of Mycobacterium tuberculosis recombinant TMPK
T1 sequence (P9WKE1 whole entry): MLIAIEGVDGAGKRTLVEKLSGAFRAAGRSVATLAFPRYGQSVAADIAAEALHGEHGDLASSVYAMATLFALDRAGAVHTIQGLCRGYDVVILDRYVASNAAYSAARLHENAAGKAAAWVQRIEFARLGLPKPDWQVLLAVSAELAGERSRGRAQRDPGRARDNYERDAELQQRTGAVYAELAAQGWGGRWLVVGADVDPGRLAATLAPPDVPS

Vero [2] = assay: Cytotoxicity against african green monkey Vero cells by MTT assay at 400 ug/ml after 72 hrs; format: cell-based; conditions: chlorocebus sabaeus
Summary of the method: (§1)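 Vero cells in DMEM with 10% fetal calf serum plus penicillin/streptomycin; seeded 6 × 10^3 cells/mL, exposed to compounds (range 5–400 µg/mL) 72 h at 37 °C, 5% CO2; MTT 7.5 mg/mL added 4 h, formazan dissolved in 10% SDS/0.01 M HCl, OD 550/570 nm; duplicate, untreated cells as control.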

[3] = Selectivity index, ratio of Ki for human TMPK to Ki for Mycobacterium tuberculosis recombinant TMPK
Summary of the method: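 Selectivity index computed as Ki human TMPK divided by Ki M. tuberculosis TMPK, each Ki from recombinant enzyme assays with ATP and dTMP, mean of three assays.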

Thymidylate kinase [4] = biological target: T2, Thymidylate kinase (Homo sapiens, UniProt P23919); assay: Inhibition of human TMPK
T2 sequence (P23919 whole entry): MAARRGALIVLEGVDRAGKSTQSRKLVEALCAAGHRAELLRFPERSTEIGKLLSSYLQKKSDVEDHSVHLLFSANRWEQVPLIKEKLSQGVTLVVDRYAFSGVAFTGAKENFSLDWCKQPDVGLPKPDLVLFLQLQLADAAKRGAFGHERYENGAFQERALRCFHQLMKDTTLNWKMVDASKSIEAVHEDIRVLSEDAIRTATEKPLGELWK

[5] = biological target: T3, Thymidylate kinase (Homo sapiens) (UniProt P23919); assay: Inhibition of human TMPK upto 2 mM
T3 sequence (whole entry): T2 sequence (P23919 whole entry)

[6] = biological target: T4, Thymidylate kinase (Mycobacterium tuberculosis) (UniProt P9WKE1); assay: Inhibition of Mycobacterium tuberculosis recombinant TMPK upto 0.2 mM
T4 sequence (whole entry): T1 sequence (P9WKE1 whole entry)

[7] = biological target: T4, Thymidylate kinase (Mycobacterium tuberculosis); assay: Inhibition of Mycobacterium tuberculosis recombinant TMPK upto 2 mM
Vero [8] = assay: Cytotoxicity against african green monkey Vero cells by MTT assay at 100 ug/ml after 72 hrs; format: cell-based; conditions: chlorocebus sabaeus; summary of the method: as §1

| SMILES | Ki (Thymidylate kinase [1]) | Activity (Vero [2]) | further results |
| --- | --- | --- | --- |
| Cc1cn(Cc2ccc(C#CCCCC(=O)O)cc2)c(=O)[nH]c1=O | 96 µM | Non-toxic |  |
| COC(=O)CCCc1ccc(Cn2cc(Cl)c(=O)[nH]c2=O)cc1 | 59 µM | Non-toxic |  |
| O=C(O)CCCCc1ccc(Cn2cc(Cl)c(=O)[nH]c2=O)cc1 | 16 µM | Non-toxic | Ratio Ki [3]: 7.6; Ki (Thymidylate kinase [4]): 122 µM |
| NC(=O)CCCc1ccc(Cn2cc(Br)c(=O)[nH]c2=O)cc1 | 39 µM | Non-toxic | Activity [5]: inactive |
| Cc1cn(Cc2ccc(Br)cc2)c(=O)[nH]c1=O |  | Non-toxic |  |
| CCCCc1ccc(Cn2cc(Br)c(=O)[nH]c2=O)cc1 |  | Non-toxic | Activity [6]: inactive |
| Cc1cn([C@@H]2O[C@H](CO)[C@@H](O)[C@H]2O)c(=O)n(Cc2ccccc2)c1=O | 75 µM |  |  |
| Cc1cn(Cc2ccc(CCCCO)cc2)c(=O)[nH]c1=O | 51 µM | Non-toxic |  |
| Cc1cn(Cc2ccc(/C=C/C(=O)O)cc2)c(=O)[nH]c1=O |  | Non-toxic | Activity [7]: inactive |
| O=C(O)CCCCCc1ccc(Cn2cc(Cl)c(=O)[nH]c2=O)cc1 | 23 µM | Non-toxic |  |
| Cc1cn(Cc2ccc(CCCC(N)=O)cc2)c(=O)[nH]c1=O | 112 µM | Non-toxic |  |
| Cc1cn(Cc2ccc(CCCC(=O)O)cc2)c(=O)[nH]c1=O | 13 µM |  | Ratio Ki [3]: 19; Ki (Thymidylate kinase [4]): 252 µM |
| Cc1cn(Cc2ccc(CCC(N)=O)cc2)c(=O)[nH]c1=O | 89 µM | Non-toxic |  |
| Cc1cn([C@H]2C[C@H](O)[C@@H](CO)O2)c(=O)[nH]c1=O [DOXRIBTIMINE] |  | Non-toxic |  |
| O=C(O)CCCCc1ccc(Cn2cc(Br)c(=O)[nH]c2=O)cc1 | 38 µM | Non-toxic |  |
| Cc1cn(Cc2ccc(CCC(=O)O)cc2)c(=O)[nH]c1=O | 55 µM | Non-toxic |  |
| Cc1cn(Cc2ccc(CCCCCC(=O)O)cc2)c(=O)[nH]c1=O | 47 µM | Non-toxic |  |
| Cc1cn(Cc2ccc(CCCCC(=O)O)cc2)c(=O)[nH]c1=O | 58 µM | Non-toxic |  |
| Cc1cn(Cc2ccc(CCCCCC(N)=O)cc2)c(=O)[nH]c1=O | 26.5 µM | Non-toxic |  |

| SMILES | Ki (Thymidylate kinase [1]) | Activity (Vero [2]) | further results |
| --- | --- | --- | --- |
| O=c1[nH]c(=O)n([C@H]2C[C@H](O)[C@@H](CO)O2)cc1Cl [CHLORODEOXYURIDINE] | 10 µM |  |  |
| Cc1cn(Cc2ccc(CCCCC(N)=O)cc2)c(=O)[nH]c1=O | 55 µM | Non-toxic |  |
| Cc1cn(Cc2ccc(C#CCCO)cc2)c(=O)[nH]c1=O | 70 µM | Non-toxic |  |
| NC(=O)CCCCCc1ccc(Cn2cc(Cl)c(=O)[nH]c2=O)cc1 | 26 µM | Non-toxic |  |
| Cc1cn(Cc2ccc(/C=C/C(N)=O)cc2)c(=O)[nH]c1=O | 195 µM | Non-toxic |  |
| NC(=O)CCCCc1ccc(Cn2cc(Br)c(=O)[nH]c2=O)cc1 | 35 µM | Non-toxic |  |
| O=C(O)CCCc1ccc(Cn2ccc(=O)[nH]c2=O)cc1 | 202 µM | Non-toxic |  |
| NC(=O)CCCc1ccc(Cn2cc(Cl)c(=O)[nH]c2=O)cc1 | 39 µM |  | Activity (Vero [8]): 10%; Activity [5]: inactive |
| CCCCCCc1ccc(Cn2cc(Br)c(=O)[nH]c2=O)cc1 |  | Non-toxic | Activity [6]: inactive |
| NC(=O)CCCCCc1ccc(Cn2cc(Br)c(=O)[nH]c2=O)cc1 | 19.5 µM | Non-toxic |  |
| O=C(O)CCCc1ccc(Cn2cc(Br)c(=O)[nH]c2=O)cc1 | 10 µM |  | Activity (Vero [8]): 14%; Ratio Ki [3]: 29; Ki (Thymidylate kinase [4]): 293 µM |
| NC(=O)CCCc1ccc(Cn2ccc(=O)[nH]c2=O)cc1 |  | Non-toxic | Activity [7]: inactive |
| CCCCc1ccc(Cn2cc(Cl)c(=O)[nH]c2=O)cc1 |  | Non-toxic | Activity [6]: inactive |
| Cc1cn(Cc2ccc(/C=C/CC(=O)O)cc2)c(=O)[nH]c1=O | 39 µM | Non-toxic |  |
| COC(=O)CCCc1ccc(Cn2cc(Br)c(=O)[nH]c2=O)cc1 | 52 µM | Non-toxic |  |
| O=C(O)CCCc1ccc(Cn2cc(Cl)c(=O)[nH]c2=O)cc1 |  | Non-toxic | Ratio Ki [3]: 120; Ki (Thymidylate kinase [4]): 790 µM |
| O=c1[nH]c(=O)n([C@H]2C[C@H](O)[C@@H](CO)O2)cc1Br [BROXURIDINE] | 5 µM | Non-toxic | Ratio Ki [3]: 43; Ki (Thymidylate kinase [4]): 214 µM |
| CCCCCCc1ccc(Cn2cc(Cl)c(=O)[nH]c2=O)cc1 |  | Non-toxic | Activity [6]: inactive |
| O=C(O)CCCCCc1ccc(Cn2cc(Br)c(=O)[nH]c2=O)cc1 | 34 µM | Non-toxic | Ratio Ki [3]: 3; Ki (Thymidylate kinase [4]): 92 µM |

From ChEMBL document CHEMBL1150358, “Substituted benzyl-pyrimidines targeting thymidine monophosphate kinase of Mycobacterium tuberculosis: synthesis and in vitro anti-mycobacterial activity” (Bioorg Med Chem, 2008)
